Results as given in ChEMBL document CHEMBL1828628, “Discovery of a tetrahydroisoquinoline-based hydroxamic acid derivative (ZYJ-34c) as histone deacetylase inhibitor with potent oral antitumor activities” (J Med Chem, 2011).
Activity calls are given as the source filed them. The calls are words filed in the database; no cut-off is given here.

Key:
Mus musculus [1] = assay: Toxicity in human MDA-MB-231 cells xenografted BALB/c nu mouse assessed as signs of organ toxicity at 90 mg/kg, po qd for 19 days; format: organism-based; design: dose 90 mg/kg, route oral; settings: in vivo, 456 h
MDA-MB-231 [2] = assay: Antitumor activity against human MDA-MB-231 cells xenografted in BALB/c nu mouse assessed as tumor growth inhibition administered as ip qd for 19 days; format: functional, organism-based
In short: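 Female athymic BALB/c-nu mice, 5–6 weeks old, were inoculated subcutaneously in the right flank with RPMI1640/10% FBS-cultured tumor cells (5 × 10^6 for MDA-MB-231). At about 100 mm3 (~10 days), mice were randomized 6 per group and dosed orally or intraperitoneally for 19 days. Vehicle controls received PBS containing DMSO. TGI = (control − treated mean tumor weight)/control mean tumor weight, at end of treatment.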

Mus musculus [3] = assay: Toxicity in human MDA-MB-231 cells xenografted BALB/c nu mouse assessed as signs of organ toxicity at 60 mg/kg, ip qd for 19 days; format: organism-based; design: dose 60 mg/kg, route intraperitoneal; settings: in vivo, 456 h
Mus musculus [4] = assay: Toxicity in mouse H22 cells xenografted Kunming mouse assessed as change in body weight at 60 mg/kg, po qd for 19 days; format: organism-based; design: dose 60 mg/kg, route oral; settings: in vivo, 456 h
PC-3 = assay: Antiproliferative activity against human PC3 cells after 48 hrs by MTT assay; format: functional, cell-based; settings: PC-3, 48 h
MDA-MB-231 [5] = assay: Cell cycle arrest in human MDA-MB-231 cells assessed as accumulation at G2 phase at 2 to 5 uM after 48 hrs using propidium iodide staining by flow cytometric analysis; format: functional, cell-based
In short: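 MDA-MB-231 cells were seeded at 4 × 10^5 per well and incubated overnight, then treated for 48 h. Cells were fixed overnight in 70% ethanol phosphate buffer and washed twice with PBS. They were treated with DNase-free RNase A (1 mg/mL) for 30 min, then stained with propidium iodide for 30 min in the dark at room temperature. DNA content was read by FACScan flow cytometry.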

[6] = target: T1, Protein deacetylase HDAC6 (Homo sapiens, UniProt Q9UBN7); assay: Inhibition of HDAC6 using Boc-Lys (acetyl)-AMC as substrate after 30 mins by fluorescence assay
T1 sequence (Q9UBN7 whole entry): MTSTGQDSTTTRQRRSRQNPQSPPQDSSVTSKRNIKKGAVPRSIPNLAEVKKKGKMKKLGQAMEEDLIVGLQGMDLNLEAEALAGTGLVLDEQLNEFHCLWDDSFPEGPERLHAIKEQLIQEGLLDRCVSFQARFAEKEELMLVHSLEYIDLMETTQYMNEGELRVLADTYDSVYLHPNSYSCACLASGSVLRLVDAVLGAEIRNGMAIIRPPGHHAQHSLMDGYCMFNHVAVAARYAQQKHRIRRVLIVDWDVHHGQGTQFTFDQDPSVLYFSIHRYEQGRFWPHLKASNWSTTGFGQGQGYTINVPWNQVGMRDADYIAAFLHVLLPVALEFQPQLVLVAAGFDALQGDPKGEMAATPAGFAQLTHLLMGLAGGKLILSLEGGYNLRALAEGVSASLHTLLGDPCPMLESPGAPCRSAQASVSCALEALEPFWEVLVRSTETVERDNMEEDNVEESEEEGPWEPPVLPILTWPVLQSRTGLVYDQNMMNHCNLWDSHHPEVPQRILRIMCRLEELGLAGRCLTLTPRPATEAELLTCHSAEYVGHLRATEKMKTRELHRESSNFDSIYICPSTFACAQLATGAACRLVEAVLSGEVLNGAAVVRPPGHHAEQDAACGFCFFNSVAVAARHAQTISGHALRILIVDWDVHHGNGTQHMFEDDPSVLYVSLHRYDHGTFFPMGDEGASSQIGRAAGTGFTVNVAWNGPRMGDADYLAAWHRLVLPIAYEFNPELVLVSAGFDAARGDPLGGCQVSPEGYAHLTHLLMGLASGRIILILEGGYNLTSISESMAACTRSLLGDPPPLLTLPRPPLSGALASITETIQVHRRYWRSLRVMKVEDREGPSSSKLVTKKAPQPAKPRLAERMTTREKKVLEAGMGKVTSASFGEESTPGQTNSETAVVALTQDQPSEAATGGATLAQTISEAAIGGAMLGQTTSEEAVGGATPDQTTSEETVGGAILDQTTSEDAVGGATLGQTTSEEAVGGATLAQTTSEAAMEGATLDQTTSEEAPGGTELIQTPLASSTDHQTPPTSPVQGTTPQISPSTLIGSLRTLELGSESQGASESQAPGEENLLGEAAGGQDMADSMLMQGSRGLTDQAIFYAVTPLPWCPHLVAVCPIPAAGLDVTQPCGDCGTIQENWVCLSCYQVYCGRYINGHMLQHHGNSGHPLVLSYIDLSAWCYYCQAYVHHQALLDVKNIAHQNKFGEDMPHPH
In short: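 Enzyme (HeLa nuclear extract, HDAC6 or HDAC8) preincubated 5 min with a series of compound concentrations. Fluorogenic Boc-Lys(acetyl)-AMC substrate then added and incubated 37 °C for 30 min. Reaction stopped with developer containing trypsin and TSA, 20 min at 37 °C. Fluorescence read at ex 390/em 460 nm. Inhibition taken relative to control wells; IC50 from regression of concentration/inhibition data.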

K562 = assay: Antiproliferative activity against human K562 cells after 48 hrs by MTT assay; format: functional, cell-based; settings: K562, 48 h
In short: (§1)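 Cells kept in RPMI1640 with 10% FBS at 37 °C, 5% CO2. Cells were passaged into 96-well plates the day before dosing and left ≥4 h before compound addition. Exposure was 48 h, then 0.5% MTT for 4 h. Formazan was extracted with DMSO for 15 min and read at 570 nm. IC50 was derived from inhibition ratios; mean of three experiments.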

MDA-MB-231 [7] = assay: Antitumor activity against human MDA-MB-231 cells xenografted in BALB/c nu mouse assessed as tumor growth inhibition at 90 mg/kg, ip qd for 19 days relative to control; format: functional; settings: route intraperitoneal
H22 = assay: Antitumor activity against mouse H22 cells xenografted in Kunming mouse assessed as reduction of pulmonary metastatic nodes in lungs at 90 mg/kg, po qd for 14 days; format: functional, organism-based; design: dose 90 mg/kg
[8] = Antiproliferative activity against human ES2 cells after 48 hrs by MTT assay; format: functional, cell-based; settings: ES-2, 48 h; in short: as §1
Mus musculus [9] = assay: Toxicity in human MDA-MB-231 cells xenografted BALB/c nu mouse assessed as change in body weight at 90 mg/kg, ip qd for 19 days; format: organism-based; design: dose 90 mg/kg, route intraperitoneal; settings: in vivo, 456 h
In short: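 Female BALB/c-nu mice, 5–6 weeks old, bearing subcutaneous right-flank xenografts. Mice were randomized 6 per group at about 100 mm3 tumor size. Dosing was oral or intraperitoneal for 19 days; controls received an equal volume of PBS containing DMSO. Body weight was monitored regularly during treatment, and tumors were measured by caliper every three days.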

Mus musculus [10] = assay: Toxicity in mouse H22 cells xenografted Kunming mouse assessed as signs of organ toxicity at 60 mg/kg, po qd for 19 days; format: organism-based; design: dose 60 mg/kg, route oral; settings: in vivo, 456 h
[11] = Stability in artificial gastric juice; format: physicochemical; settings: simulated gi fluid
HL-60 = assay: Antiproliferative activity against human HL60 cells after 48 hrs by MTT assay; format: functional, cell-based; settings: HL-60, 48 h; in short: as §1
NB-4 = assay: Antiproliferative activity against human NB4 cells after 48 hrs by MTT assay; format: functional, cell-based; settings: NB-4, 48 h; in short: as §1

IC50 (PC-3): 0.83 µM
IC50 [6]: 0.056 µM
IC50 (K562): 3.47 µM
Stability [11]: Stable
IC50 (HL-60): 65.8 µM
SMILES: CC[C@H](C)[C@H](NC(=O)CC(C)(C)C)C(=O)N1Cc2cc(OCC(=O)NO)ccc2C[C@H]1C(=O)Nc1ccc(OC)cc1
Activity (Mus musculus [1]): Non-toxic
TGI (MDA-MB-231 [2]): Dose-dependent effect
Activity (Mus musculus [3]): Non-toxic
Activity (Mus musculus [4]): Non-toxic
Activity (MDA-MB-231 [5]): Active
inhibition in vivo at 90 mg/kg (MDA-MB-231 [7]; Mus musculus, MDA-MB-231, ip, 456 h, read-out: TGI): 51%
T/C (MDA-MB-231 [7]): 37%
Activity (H22): Active
IC50 [8]: 12.9 µM
Activity (Mus musculus [9]): Non-toxic
Activity (Mus musculus [10]): Non-toxic
IC50 (NB-4): 2.69 µM
